Measurements taken from ChEMBL document CHEMBL4270537, “Design and biological evaluation of novel triaryl pyrazoline derivatives with dioxane moiety for selective BRAFV600E inhibition” (Eur J Med Chem, 2018).
Activity calls are given as the source filed them. The calls are words filed in the database; no cut-off is given here.

Experiments:
[1] = molecular target: Serine/threonine-protein kinase B-raf (Mus musculus, UniProt P28028, V600E); assay: Inhibition of mouse full length GST-tagged BRAF V600E mutant using recombinant human full length N-terminal His-tagged MEK1 as substrate preincubated for 1 hr followed by substrate addition measured after 25 mins
HCT-116 = assay: Antiproliferative activity against human HCT116 cells after 48 hrs by MTT assay; type: functional; conditions: HCT-116, 48 h
Procedure, shortened: (§1)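 MTT reduction assay. Cell lines grown to log phase in DMEM with 10% FBS (A375 in DMEM with sodium pyruvate added), seeded at 10⁴ cells/well in 96-well plates. Three replicate wells per concentration, each assay run three times, GI50 averaged.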

A-375 [2] = assay: Antiproliferative activity against human A375 cells after 48 hrs by MTT assay; type: functional; conditions: A-375, 48 h; procedure, shortened: as §1
WM 266-4 = assay: Antiproliferative activity against human WM266.4 cells after 48 hrs by MTT assay; type: functional; conditions: WM 266-4, 48 h; procedure, shortened: as §1
[3] = Antiproliferative activity against human WM1361 cells after 48 hrs by MTT assay; type: functional; conditions: WM1361, 48 h; procedure, shortened: as §1
HT-29 = assay: Antiproliferative activity against human HT-29 cells after 48 hrs by MTT assay; type: functional; conditions: HT-29, 48 h; procedure, shortened: as §1
[4] = molecular target: Serine/threonine-protein kinase B-raf (Homo sapiens, UniProt P15056); assay: Inhibition of recombinant human full length GST-tagged wild type BRAF expressed in baculovirus expression system using recombinant human full length N-terminal His-tagged MEK1 as substrate preincubated for 1 hr followed by substrate addition measured after 25 mins
[5] = Cytotoxicity against HEK293T cells assessed as decrease in cell viability after 48 hrs by MTT assay; type: cell-based, HEK-293T; conditions: human; procedure, shortened: as §1
[6] = molecular target: Mitogen-activated protein kinase 14 (Homo sapiens, UniProt Q16539); assay: Inhibition of N-terminal flag-tagged p38alpha (unknown origin) expressed in baculovirus expression system using MBP as substrate preincubated for 5 mins followed by substrate addition measured after 60 mins in presence of [gamma-32P]ATP by topcount scintillation method
Procedure, shortened: (§2)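 Baculovirus-expressed N-terminal FLAG-tagged kinases in 25 mM HEPES pH 7.5, 10 mM Mg acetate, 1 mM DTT, 0.5 µM ATP plus [γ-³²P]ATP, 50 µL. p38α: 100 ng enzyme, MBP substrate. JNK1: 10 ng enzyme, 1 µg c-Jun. Compound and enzyme preincubated 5 min, ATP started the reaction, 60 min at 30 °C. Stopped with 10% TCA, filtered, washed with 3% phosphoric acid, counted by TopCount.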

[7] = molecular target: RAF proto-oncogene serine/threonine-protein kinase (Homo sapiens, UniProt P04049, Y340D/Y341D); assay: Inhibition of recombinant human GST-tagged c-RAF (306 to 648 residues) Y340D/Y341D mutant expressed in baculovirus expression system using recombinant human full length N-terminal His-tagged MEK1 as substrate preincubated for 1 hr followed by substrate addition measured after 25 mins
[8] = Cytotoxicity against human LO2 cells assessed as decrease in cell viability after 48 hrs by MTT assay; type: cell-based, L02; procedure, shortened: as §1
[9] = molecular target: Dual specificity mitogen-activated protein kinase kinase; MEK1/2 (Homo sapiens, UniProt P36507+Q02750); assay: Inhibition of MEK1/2 (unknown origin); type: protein assay
[10] = molecular target: Mitogen-activated protein kinase 8 (Homo sapiens, UniProt P45983); assay: Inhibition of N-terminal flag-tagged JNK1 (unknown origin) expressed in baculovirus expression system after 60 mins in presence of [gamma-32P]ATP by topcount scintillation method; procedure, shortened: as §2
Mus musculus = assay: Toxicity in nude mouse xenografted with human A375 cells assessed as body weight loss at 5 mg/kg, ip administered every second day for 14 days and measured every 2 days; type: organism-based; conditions: in vivo
Procedure, shortened: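 Nude mice bearing subcutaneous right-flank A375 xenografts (3×10⁶ cells in cold PBS) were randomized into groups of 5 at about 100 mm³. Compounds were suspended in olive oil and given intraperitoneally every second day for 14 days. Body weight was recorded every two days.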

A-375 [11] = assay: Antitumor activity against human A375 cells xenografted in nude mouse assessed as tumor weight at 5 mg/kg, ip administered every second day for 14 days and measured on day 15; type: functional
Procedure, shortened: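 A375 cells, 3 × 10⁶ in 0.1 mL cold PBS, injected subcutaneously into right flank of nude mice. Treatment began when tumors reached ~100 mm³; mice randomized, 5 per group. Compound suspended in olive oil, given intraperitoneally every second day for 14 days. Body weight recorded every two days; tumors excised and weighed on day 15.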

[12] = test system: Serine/threonine-protein kinase B-raf (Homo sapiens), P15056 [V600E]; assay: Inhibition of BRAF V600E mutant in human A375 cells assessed as decrease in MEK1/2 phosphorylation up to 0.3 uM after 30 mins by Western blot analysis; type: cell-based
Sequence of Serine/threonine-protein kinase B-raf (Homo sapiens), P15056 [V600E] (P15056 whole entry V600E): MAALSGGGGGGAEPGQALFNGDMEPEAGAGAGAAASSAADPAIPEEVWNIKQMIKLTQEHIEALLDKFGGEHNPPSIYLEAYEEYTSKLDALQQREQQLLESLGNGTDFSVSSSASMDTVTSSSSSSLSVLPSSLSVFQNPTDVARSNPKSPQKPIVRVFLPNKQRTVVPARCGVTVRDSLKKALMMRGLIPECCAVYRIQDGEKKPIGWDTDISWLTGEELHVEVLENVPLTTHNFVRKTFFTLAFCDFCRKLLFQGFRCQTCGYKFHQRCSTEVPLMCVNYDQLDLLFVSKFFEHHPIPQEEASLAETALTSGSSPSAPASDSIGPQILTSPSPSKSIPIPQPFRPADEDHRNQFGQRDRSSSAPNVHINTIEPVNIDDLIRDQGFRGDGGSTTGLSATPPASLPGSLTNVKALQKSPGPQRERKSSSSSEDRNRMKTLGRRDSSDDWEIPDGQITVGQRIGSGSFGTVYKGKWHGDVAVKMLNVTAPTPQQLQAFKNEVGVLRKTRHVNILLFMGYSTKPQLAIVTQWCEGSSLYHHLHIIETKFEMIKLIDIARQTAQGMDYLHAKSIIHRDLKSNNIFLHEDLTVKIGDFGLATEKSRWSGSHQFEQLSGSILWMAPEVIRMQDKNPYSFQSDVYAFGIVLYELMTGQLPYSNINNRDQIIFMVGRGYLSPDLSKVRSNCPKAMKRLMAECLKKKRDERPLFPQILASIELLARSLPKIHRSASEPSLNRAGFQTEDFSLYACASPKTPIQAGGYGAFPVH

Sequence of Serine/threonine-protein kinase B-raf (Mus musculus, UniProt P28028, V600E) (P28028 whole entry, looked up, stated change not applied): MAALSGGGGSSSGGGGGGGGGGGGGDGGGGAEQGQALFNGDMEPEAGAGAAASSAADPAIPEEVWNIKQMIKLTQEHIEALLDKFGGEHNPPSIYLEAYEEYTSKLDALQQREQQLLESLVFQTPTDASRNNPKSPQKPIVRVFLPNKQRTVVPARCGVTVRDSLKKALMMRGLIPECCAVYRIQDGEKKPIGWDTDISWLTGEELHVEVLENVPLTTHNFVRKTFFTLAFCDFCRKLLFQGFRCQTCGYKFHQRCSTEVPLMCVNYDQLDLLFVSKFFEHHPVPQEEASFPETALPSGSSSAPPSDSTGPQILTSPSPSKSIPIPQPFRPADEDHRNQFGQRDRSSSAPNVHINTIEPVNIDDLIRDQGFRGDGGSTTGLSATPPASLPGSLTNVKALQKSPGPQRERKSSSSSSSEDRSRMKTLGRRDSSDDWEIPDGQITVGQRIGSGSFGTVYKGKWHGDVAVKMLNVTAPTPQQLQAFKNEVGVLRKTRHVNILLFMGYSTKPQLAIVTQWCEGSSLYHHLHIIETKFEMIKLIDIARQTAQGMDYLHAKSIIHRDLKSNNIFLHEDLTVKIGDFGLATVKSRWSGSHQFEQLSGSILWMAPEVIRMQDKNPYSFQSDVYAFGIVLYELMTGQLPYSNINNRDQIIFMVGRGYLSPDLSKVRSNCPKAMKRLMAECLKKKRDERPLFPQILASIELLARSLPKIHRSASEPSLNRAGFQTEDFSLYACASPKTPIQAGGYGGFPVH
Sequence of Serine/threonine-protein kinase B-raf (Homo sapiens, UniProt P15056) (P15056 whole entry): as the sequence (P15056 whole entry V600E) above, with E600V counted along it
Sequence of RAF proto-oncogene serine/threonine-protein kinase (P04049 whole entry Y340D/Y341D, the tested form may be a part): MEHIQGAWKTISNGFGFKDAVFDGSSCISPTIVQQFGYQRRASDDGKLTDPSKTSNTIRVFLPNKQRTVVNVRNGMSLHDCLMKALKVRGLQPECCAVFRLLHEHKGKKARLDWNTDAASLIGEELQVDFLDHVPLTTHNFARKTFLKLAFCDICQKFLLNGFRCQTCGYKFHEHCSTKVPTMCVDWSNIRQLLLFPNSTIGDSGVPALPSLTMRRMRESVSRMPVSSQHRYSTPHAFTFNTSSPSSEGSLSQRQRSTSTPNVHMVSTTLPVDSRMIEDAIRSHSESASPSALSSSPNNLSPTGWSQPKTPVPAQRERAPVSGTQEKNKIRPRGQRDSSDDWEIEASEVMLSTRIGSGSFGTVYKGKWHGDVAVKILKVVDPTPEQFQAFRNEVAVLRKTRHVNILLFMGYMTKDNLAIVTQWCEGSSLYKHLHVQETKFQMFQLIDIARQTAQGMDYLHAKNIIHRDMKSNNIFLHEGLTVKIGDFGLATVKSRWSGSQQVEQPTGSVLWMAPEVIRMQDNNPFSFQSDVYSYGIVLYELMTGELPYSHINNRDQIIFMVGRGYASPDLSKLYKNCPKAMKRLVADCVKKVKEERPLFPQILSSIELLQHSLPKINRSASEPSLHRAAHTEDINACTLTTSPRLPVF
Sequence of Mitogen-activated protein kinase 14 (Q16539 whole entry): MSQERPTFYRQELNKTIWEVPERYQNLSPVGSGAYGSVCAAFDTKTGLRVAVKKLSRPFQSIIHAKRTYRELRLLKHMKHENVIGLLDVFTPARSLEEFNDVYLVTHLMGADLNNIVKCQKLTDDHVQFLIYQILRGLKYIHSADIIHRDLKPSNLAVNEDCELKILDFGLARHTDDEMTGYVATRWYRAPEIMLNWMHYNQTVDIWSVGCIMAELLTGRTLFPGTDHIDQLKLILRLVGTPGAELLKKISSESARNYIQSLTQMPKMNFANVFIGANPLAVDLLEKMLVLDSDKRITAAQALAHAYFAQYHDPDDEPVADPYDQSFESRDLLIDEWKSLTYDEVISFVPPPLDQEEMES
Sequence of Mitogen-activated protein kinase 8 (P45983 whole entry): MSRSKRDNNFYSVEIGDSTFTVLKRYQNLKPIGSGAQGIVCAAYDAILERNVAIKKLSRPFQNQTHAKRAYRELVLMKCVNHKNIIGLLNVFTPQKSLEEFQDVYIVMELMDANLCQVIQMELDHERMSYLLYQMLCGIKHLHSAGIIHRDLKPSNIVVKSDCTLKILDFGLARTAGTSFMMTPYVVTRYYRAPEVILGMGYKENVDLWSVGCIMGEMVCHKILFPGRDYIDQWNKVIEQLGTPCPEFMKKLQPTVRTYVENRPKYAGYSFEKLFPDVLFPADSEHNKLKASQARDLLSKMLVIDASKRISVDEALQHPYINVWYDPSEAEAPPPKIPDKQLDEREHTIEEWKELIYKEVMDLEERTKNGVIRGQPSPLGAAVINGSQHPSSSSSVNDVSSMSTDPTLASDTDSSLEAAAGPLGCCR

IC50 [1] [µM] | GI50 (HCT-116) [µM] | GI50 (A-375 [2]) [µM] | GI50 (HT-29) [µM] | IC50 [4] [µM] | Structure (SMILES) | GI50 (WM 266-4) [µM] | GI50 [3] [µM] | GI50 at 48 h [5] [µM] | IC50 [6] [µM] | IC50 [7] [µM] | GI50 at 48 h [8] [µM] | IC50 [9] [µM] | IC50 [10] [µM] | Activity (Mus musculus) | Activity (A-375 [11]) [g] | inhibition [12]
30.6 | 125 | 41.9 | 95.3 | 39.3 | S=C(Nc1ccccc1)N1N=C(c2ccc(Cl)c(Cl)c2)CC1c1ccc2c(c1)OCCO2 (stereo not given) | 58.7 | 122 | – | – | – | – | – | – | – | – | –
4.28 | > 200 | 6.32 | 19.5 | > 200 | Cc1ccc(C2=NN(C(=S)Nc3ccccc3)C(c3ccc4c(c3)OCCO4)C2)cc1 (stereo not given) | 10.3 | > 200 | – | – | – | – | – | – | – | – | –
> 200 | 195 | > 200 | > 200 | 124 | S=C(Nc1ccccc1)N1N=C(c2ccccc2Br)CC1c1ccc2c(c1)OCCO2 (stereo not given) | > 200 | > 200 | – | – | – | – | – | – | – | – | –
11.1 | 61.2 | 15.7 | 37.6 | 23.1 | Fc1ccc(C2=NN(C(=S)Nc3ccccc3)C(c3ccc4c(c3)OCCO4)C2)cc1 (stereo not given) | 22.5 | 65.3 | – | – | – | – | – | – | – | – | –
38.9 | 144 | 61.3 | 133 | 48.9 | Cc1ccc(C2=NN(C(=S)Nc3ccccc3)C(c3ccc4c(c3)OCCO4)C2)cc1C (stereo not given) | 70.5 | 148 | – | – | – | – | – | – | – | – | –
0.82 | 57.6 | 1.85 | 6.63 | 21.3 | S=C(Nc1ccccc1)N1N=C(c2ccccc2)CC1c1ccc2c(c1)OCCO2 (stereo not given) | 3.18 | 58.5 | – | – | – | – | – | – | – | – | –
135 | > 200 | 195 | 187 | > 200 | S=C(Nc1ccccc1)N1N=C(c2ccc(Cl)cc2)CC1c1ccc2c(c1)OCCO2 (stereo not given) | > 200 | > 200 | – | – | – | – | – | – | – | – | –
> 200 | 138 | > 200 | > 200 | 95.9 | S=C(Nc1ccccc1)N1N=C(c2cccc(Cl)c2)CC1c1ccc2c(c1)OCCO2 (stereo not given) | > 200 | 153 | – | – | – | – | – | – | – | – | –

Second part, the molecule before the results:

Structure (SMILES) | IC50 [1] [µM] | GI50 (HCT-116) [µM] | GI50 (A-375 [2]) [µM] | GI50 (HT-29) [µM] | IC50 [4] [µM] | GI50 (WM 266-4) [µM] | GI50 [3] [µM] | GI50 at 48 h [5] [µM] | IC50 [6] [µM] | IC50 [7] [µM] | GI50 at 48 h [8] [µM] | IC50 [9] [µM] | IC50 [10] [µM] | Activity (Mus musculus) | Activity (A-375 [11]) [g] | inhibition [12]
FC(F)(F)c1ccc(C2=NN(C(=S)Nc3ccccc3)C(c3ccc4c(c3)OCCO4)C2)cc1 (stereo not given) | 29.5 | 112 | 43.5 | 97.5 | 35.6 | 52.4 | 123 | – | – | – | – | – | – | – | – | –
COc1ccccc1C1=NN(C(=S)Nc2ccccc2)C(c2ccc3c(c2)OCCO3)C1 (stereo not given) | 12.1 | > 200 | 20.3 | 30.5 | > 200 | 25.8 | > 200 | – | – | – | – | – | – | – | – | –
CSc1ccc(C2=NN(C(=S)Nc3ccccc3)C(c3ccc4c(c3)OCCO4)C2)cc1 (stereo not given) | 84.3 | 193 | 159 | > 200 | 156 | 197 | 187 | – | – | – | – | – | – | – | – | –
S=C(Nc1ccccc1)N1N=C(c2cccs2)CC1c1ccc2c(c1)OCCO2 (stereo not given) | 78.3 | 8.19 | 121 | 188 | 5.21 | 154 | 7.96 | – | – | – | – | – | – | – | – | –
S=C(Nc1ccccc1)N1N=C(c2ccc(Br)cc2)CC1c1ccc2c(c1)OCCO2 (stereo not given) | 0.05 | 32.1 | 0.47 | 2.58 | 18.7 | 0.87 | 37.5 | 152 | > 200 | 17.6 | 188 | 188 | 93.6 | – | – | –
O=[N+]([O-])c1ccc(C2=NN(C(=S)Nc3ccccc3)C(c3ccc4c(c3)OCCO4)C2)cc1 (stereo not given) | 57.2 | > 200 | 78.1 | 153 | > 200 | 105 | > 200 | – | – | – | – | – | – | – | – | –
CCCS(=O)(=O)Nc1ccc(F)c(C(=O)c2c[nH]c3ncc(-c4ccc(Cl)cc4)cc23)c1F [VEMURAFENIB] | – | 25.2 | 0.95 | 1.88 | – | 0.21 | 20.8 | – | – | – | – | – | – | Non-Toxic | 0.41 | –
S=C(Nc1ccccc1)N1N=C(c2ccc(OCc3ccccc3)cc2)CC1c1ccc2c(c1)OCCO2 (stereo not given) | 0.01 | 8.53 | 0.35 | 0.86 | 5.23 | 0.42 | 8.23 | 175 | > 200 | 3.15 | > 200 | 176 | 88.9 | – | – | Active
